Results on 6 molecules are retold here after publication PMC3447998 (Biochemistry, 2012).

Entries after “also recorded” stand apart in the source; their conditions may differ.

The test system of one assay is N-terminus of protein. As to conditions: yeast and mammals; ref [24],[25]; cited from earlier work.
The test system of assay [1] is N-terminus of protein expressed in 293LT cells. It counts as cell-based. As to conditions: MS. The procedure, abridged: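 FLAG-tagged constructs were transfected into 293LT cells by calcium phosphate and immunoprecipitated on anti-FLAG beads. Bead-bound protein was reduced, carbamidomethylated and Glu-C digested (1:20). Peptides went to nanoflow reverse-phase HPLC-microESI with a high-resolution MS scan, then 5–10 data-dependent CAD/ETD MS2 scans. Spectra were interpreted manually. Each form's summed extracted-ion-chromatogram area over all charge states was divided by the peptide's total area.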

Assay [2] concerns N-terminal methylation in mouse spleen. As to conditions: mouse spleen lysate/extract, MS. Put shortly: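 Proteins from mouse spleen extract were immunoprecipitated with anti-me3-SPK antibody. On-bead samples were washed in 100 mM ammonium bicarbonate pH 8.0, reduced, carbamidomethylated and digested with Glu-C (1:20). Peptides were analysed by nanoflow reverse-phase HPLC with CAD/ETD tandem MS. N-terminal modifications were assigned by manual interpretation of the spectra.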

Assay [3] relates to endogenous NRMT (293LT cells). Kind of assay: Co-precipitation of endogenous NRMT with FLAG-tagged substrate proteins. As to conditions: C-terminally FLAG-tagged protein expressed in 293LT cells. It counts as binding. The procedure, abridged:
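C-terminally FLAG-tagged RCC1 or VRK2 expressed in 293LT cells, immunoprecipitated with anti-FLAG, and run on 10% polyacrylamide gel with Coomassie staining. On-bead material washed 3× with 100 mM ammonium bicarbonate (pH 8.0), then reduced, carbamidomethylated and digested with endoproteinase Glu-C (enzyme:protein 1:20). Peptides acidified to pH 3.5 and analysed by nano-LC-MS on C18 capillary columns.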

The subject of a further assay is FLAG-tagged NRMT. Description: Co-precipitation of endogenous proteins with FLAG-tagged NRMT. The format is binding. The conditions noted are these: FLAG-tagged NRMT expressed in 293LT cells; Coomassie-stained gel. Put shortly: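 NRMT carrying a C-terminal FLAG tag was expressed in 293LT cells. Endogenous partner proteins were co-immunoprecipitated with it. Immunoprecipitates were resolved on a 10% polyacrylamide gel and stained with Coomassie blue.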

B1: TSNAX protein: protein with SNK-N-terminus (protein, UniProt Q99598 1-290, looked up)
Translin-associated protein X: MSNKEGSGGFRKRKHDNFPHNQRREGKDVNSSSPVMLAFKSFQQELDARHDKYERLVKLSRDITVESKRTIFLLHRITSAPDMEDILTESEIKLDGVRQKIFQVAQELSGEDMHQFHRAITTGLQEYVEAVSFQHFIKTRSLISMDEINKQLIFTTEDNGKENKTPSSDAQDKQFGTWRLRVTPVDYLLGVADLTGELMRMCINSVGNGDIDTPFEVSQFLRQVYDGFSFIGNTGPYEVSKKLYTLKQSLAKVENACYALKVRGSEIPKHMLADVFSVKTEMIDQEEGIS
On to B1, for which the “N-terminal acetylation reported (in words)” value with N-terminus of protein is recorded as “reported to be N-terminally acetylated”.

B2: PTPCAAX2: protein tyrosine phosphatase PTPCAAX2 (protein, UniProt Q12974 1-164, looked up)
Protein tyrosine phosphatase …: MNRPAPVEISYENMRFLITHNPTNATLNKFTEELKKYGVTTLVRVCDATYDKAPVEKEGIHVLDWPFDDGAPPPNQIVDDWLNLLKTKFREEPGCCVAVHCVAGLGRAPVLVALALIECGMKYEDAVQFIRQKRRGAFNSKQLLYLEKYRPKMRLRFRDTNGHC
As for B2, in the assay with N-terminus of protein, the “N-terminal acetylation reported (in words)” value was “reported to be N-terminally acetylated”.

B3: MLC9: Myosin Light Chain isoform (protein)
chain: MSSKRAKAKTTKKRPQRATSNVFAMFDQSQIQEFKEAFNMIDQNRDGFIDKEDLHDMLASLGKNPTDEYLEGMMSEAPGPINFTMFLTMFGEKLNGTDPEDVIRNAFACFDEEASGFIHEDHLRELLTTMGDRFTDEEVDEMYREAPIDKKGNFNYVEFTRILKHGAKDKDD
modifications: 100% N-terminally acetylated (by MS); left off: FLAG, C-terminal, kept
For B3, the “N-terminal modification (in words)” value in assay [1] (293LT cells, immunoprecipitated protein) is “not N-terminally methylated”. Moreover, the N-terminal acetylation in assay [1] (over-expressed in 293LT cells) is 100%. The “N-terminal methylation in vivo (in words)” value in assay [2] is “methylated at the N-terminus in vivo; also recorded: N-terminally methylated”. In addition, the “capture / co-precipitation of endogenous NRMT (in words)” value (“capture / co-precipitation” for short) in assay [3] was “cannot IP endogenous NRMT”.

B4: ENSA protein: protein with SQK-N-terminus (protein, UniProt O43768 2-121, looked up)
Alpha-endosulfine: SQKQEEENPAEETGEEKQDTQEKEGILPERAEEAKLKAKYPSLGQKPGGSDFLMKRLQKGQKYFDSGDYNMAKAKMKNKQLPSAGPDKNLVTGDHIPTPQDLPQRKSSLVTSKLAGGQVE
B4: the “N-terminal acetylation reported (in words)” value in the assay on N-terminus of protein is reported as “reported to be N-terminally acetylated”.

B5: RCC1-FLAG: FLAG-tagged RCC1, possesses a S-P-K motif (protein)
chain: SPKRIAKRRSPPADAIPKSKKVKVSHRSHSTEPGLVLTLGQGDVGQLGLGENVMERKKPALVSIPEDVVQAEAGGMHTVCLSKSGQVYSFGCNDEGALGRDTSVEGSEMVPGKVELQEKVVQVSAGDSHTAALTDDGRVFLWGSFRDNNGVIGLLEPMKKSMVPVQVQLDVPVVKVASGNDHLVMLTADGDLYTLGCGEQGQLGRVPELFANRGGRQGLERLLVPKCVMLKSRGSRGHVRFQDAFCGAYFTFAISHEGHVYGFGLSNYHQLGTPGTESCFIPQNLTSFKNSTKSWVGFSGGQHHTVCMDSEGKAYSLGRAEYGRLGLGEGAEEKSIPTLISRLPAVSSVACGASVGYAVTKDGRVFAWGMGTNYQLGTGQDEDAWSPVEMMGKQLENRVVLSVSSGGQHTVLLVKDKEQS
modifications: left off: FLAG, C-terminal, kept
Regarding B5, the “capture / co-precipitation” value in assay [3] is recorded as “efficiently captured endogenous NRMT”; in assay [3] (listed as RCC1), “NRMT is co-precipitated”.

B6: Mina53: possesses a potential N-terminal methylation motif, MPKKAKPT (protein)
chain: MPKKAKPTGSGKEEGPAPCKQMKLEAAGGPSALNFDSPSSLFESLISPIKTETFFKEFWEQKPLLIQRDDPALATYYGSLFKLTDLKSLCSRGMYYGRDVNVCRCVNGKKKVLNKDGKAHFLQLRKDFDQKRATIQFHQPQRFKDELWRIQEKLECYFGSLVGSNVYITPAGSQGLPPHYDDVEVFILQLEGEKHWRLYHPTVPLAREYSVEAEERIGRPVHEFMLKPGDLLYFPRGTIHQADTPAGLAHSTHVTISTYQNNSWGDFLLDTISGLVFDTAKEDVELRTGIPRQLLLQVESTTVATRRLSGFLRTLADRLEGTKELLSSDMKKDFIMHRLPPYSAGDGAELSTPGGKLPRLDSVVRLQFKDHIVLTVLPDQDQSDEAQEKMVYIYHSLKNSRETHMMGNEEETEFHGLRFPLSHLDALKQIWNSPAISVKDLKLTTDEEKESLVLSLWTECLIQVV
Turning to B6, in assay [1] (both samples, data not shown), the “cleavage of the initial Met residue” value turned out to be 100%. The “capture / co-precipitation” value in assay [3] is reported as “unable to capture endogenous NRMT”. The “co-precipitation with FLAG-tagged NRMT (in words)” value in the assay on FLAG-tagged NRMT is on record as “co-precipitates; also recorded: co-precipitated with FLAG-tagged NRMT”.
